The source made the active and inactive calls. The rule behind the calls is not given here.
What was measured:
Mus musculus [1] = assay: Anti-seizure activity was evaluated by Maximal electroshock seizure (MES) test at dose 100 mg/kg after 0.5 hours; +++ denotes antiseizure activity; format: functional, organism-based; parameters: dose 100 mg/kg
Procedure, shortened: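 Phase I screen in mice: ip injection at 30, 100, 300 and 600 mg/kg in 30% PEG 400 (0.01 mL/g). Test run 0.5 h and 4 h after dosing. 60-Hz AC, 50 mA, via corneal electrodes for 0.2 s. Protection means abolition of hind-leg tonic extension. Scored ++++ to + for activity at 30 to 600 mg/kg.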

Mus musculus [2] = assay: Anti-seizure activity was evaluated by Neurologic toxicity (rotarod test) at dose 300 mg/kg after 0.5 hours; ++ denotes antiseizure activity; format: functional, organism-based; parameters: dose 300 mg/kg
Procedure, shortened: (§1)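 Phase I neurotoxicity in mice by rotorod ataxia test. Compound given ip at 30, 100, 300 or 600 mg/kg in 30% PEG 400, read 0.5 h and 4 h after. Scored ++++ to + for toxicity at 30 to 600 mg/kg; - means no toxicity.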

Mus musculus [3] = assay: Anti-seizure activity was evaluated by Neurologic toxicity (rotarod test) at dose 600 mg/kg after 4.0 hours; + denotes neurotoxicity; format: functional, organism-based; parameters: dose 600 mg/kg; procedure, shortened: as §1
Mus musculus [4] = assay: Anti-seizure activity was evaluated by Subcutaneous pentylenetetrazole seizure test at dose 100 mg/kg after 0.5 hours; +++ denotes antiseizure activity; format: functional, organism-based; parameters: dose 100 mg/kg
Procedure, shortened: (§2)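 Phase I screen in mice: ip dosing at 30, 100, 300 and 600 mg/kg in 30% PEG 400, read 0.5 h and 4 h after. Pentylenetetrazol given sc at CD97 (85 mg/kg). Protection means no clonic spasm of at least 5 s over 30 min. Scored ++++ to + for 30 to 600 mg/kg.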

Mus musculus [5] = assay: Anti-seizure activity was evaluated by Subcutaneous pentylenetetrazole seizure test at dose 300 mg/kg after 4.0 hours; ++ denotes antiseizure activity; format: functional, organism-based; parameters: dose 300 mg/kg; procedure, shortened: as §2
Mus musculus [6] = assay: Median effective dose was evaluated by Maximal electroshock seizure test through intraperitoneal administration; format: functional; conditions: ip
Procedure, shortened: (§3)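 Phase II in mice, ip dosing in 30% PEG 400. Groups of 6-12 mice per dose until at least three points fall in 10-90% protection. […] MES: 50 mA, 0.2 s corneal. scMet: pentylenetetrazol 85 mg/kg sc.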

Mus musculus [7] = assay: Median effective dose was evaluated by subcutaneous pentylenetetrazole seizure test through intraperitoneal administration; format: functional; procedure, shortened: as §3
Mus musculus [8] = assay: Median toxic dose was evaluated by […] through intraperitoneal administration; format: functional
Mus musculus [9] = species: Mus musculus; assay: Time to peak activity was evaluated by Maximal electroshock seizure test in hours; format: functional
Mus musculus [10] = species: Mus musculus; assay: Time to peak toxicity was evaluated by Maximal electroshock seizure test in hours; format: functional
Rattus norvegicus [11] = species: Rattus norvegicus; assay: Protective index (TD50/ED50) was determined against MES induced seizure in rat.; format: functional
Procedure, shortened: (§4)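 Oral dosing in 30% PEG 400: phase IV in mice (0.01 mL/g), phase VI in Sprague-Dawley rats (0.004 mL/g). ED50/TD50 found as in phase II, at the stated time of peak effect. MES current 50 mA in mice, 150 mA in rats. Toxicity by rotorod in mice; positional sense, gait and stance in rats. PI = TD50/ED50.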

Rattus norvegicus [12] = species: Rattus norvegicus; assay: Protective index (TD50/ED50) was determined against scMet induced seizure in rat.; format: functional; procedure, shortened: as §4
Mus musculus [13] = assay: Anti-seizure activity was evaluated by Subcutaneous pentylenetetrazole seizure test at dose 300 mg/kg after 0.5 hours; ++ denotes antiseizure activity; format: functional, organism-based; parameters: dose 300 mg/kg; procedure, shortened: as §2
Mus musculus [14] = assay: Anti-seizure activity was evaluated by Neurologic toxicity (rotarod test) at dose 600 mg/kg after 0.5 hours; + denotes neurotoxicity; format: functional, organism-based; parameters: dose 600 mg/kg; procedure, shortened: as §1
Mus musculus [15] = assay: Anti-seizure activity was evaluated by Subcutaneous pentylenetetrazole seizure test at dose 100 mg/kg after 4.0 hours; +++ denotes antiseizure activity; format: functional, organism-based; parameters: dose 100 mg/kg; procedure, shortened: as §2
Mus musculus [16] = assay: Anti-seizure activity was evaluated by Subcutaneous pentylenetetrazole seizure test at dose 600 mg/kg after 0.5 hours; + denotes neurotoxicity; format: functional, organism-based; parameters: dose 600 mg/kg; procedure, shortened: as §2
Mus musculus [17] = assay: Inhibition of seizures induced in mice by a convulsant dose of up to 100 mg/kg; format: functional, organism-based; parameters: dose 100 mg/kg
Procedure, shortened: (§5)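 Convulsant (bicuculline, picrotoxin, strychnine or PTZ) given at CD97 as a 0.5% solution. Observed 30 min (45 min for picrotoxin). PI uses ip mouse TD50.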

Mus musculus [18] = assay: Inhibition of picrotoxin-induced seizures in mice by ip administration at 55-100 mg/kg (g= Maximum 62.5% protection); format: functional, organism-based
Procedure, shortened: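 Phase V differentiation in mice: test drug given ip at time of peak therapeutic effect, then the CD₉₇ of each convulsant (picrotoxin, bicuculline, strychnine) given ip as a 0.5% solution; observation 30 min for bicuculline and strychnine, 45 min for picrotoxin. Drug in 30% PEG 400, 0.01 mL/g. ED₅₀ with 95% confidence intervals from ≥3 points in the 10-90% protection range, groups of 6-12 mice.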

Mus musculus [19] = assay: Inhibition of seizures induced in mice by a convulsant dose of strychnine through ip administration; f=No protection up to 100 mg/kg; format: functional, organism-based; parameters: dose 100 mg/kg; procedure, shortened: as §5
Mus musculus [20] = assay: Median effective dose was evaluated by subcutaneous pentylenetetrazole seizure test through up to 300 mg/kg; g=no protection up to 33 mg/kg; format: functional, organism-based
Mus musculus [21] = assay: Median Effective dose was evaluated by Maximal electroshock seizure (MES) test in mice by oral administration; format: functional
Mus musculus [22] = assay: Median Effective dose was evaluated by Subcutaneous pentylenetetrazole seizure test in mice by oral administration; c=No protection up to 300 mg/kg; format: functional, organism-based; parameters: dose 300 mg/kg
Procedure, shortened: as §4, with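 “in rats. PTZ sc 85 mg/kg in mice, 70 mg/kg in rats. Toxicity by” for “in rats. Toxicity by”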

Mus musculus [23] = species: Mus musculus; assay: Median hypnotic dose was evaluated by loss of righting reflex; format: functional
Mus musculus [24] = assay: Median lethal dose was evaluated by mortality after 24 hr through ip injection administration; format: functional
Procedure, shortened: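 Mice were dosed ip in 30% PEG 400. Mortality was scored 24 h after injection in groups of eight. The 24-h LD₅₀ was derived as for the ED₅₀/TD₅₀, with 95% confidence intervals.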

Mus musculus [25] = assay: […] was evaluated by Neurologic toxicity (rotarod test) in mice by oral administration; format: functional
Procedure, shortened: as §4, with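 “in rats. PTZ sc 85 mg/kg in mice, 70 mg/kg in rats. Toxicity by” for “in rats. Toxicity by”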

Mus musculus [26] = assay: Time to peak effect in mice was evaluated by Maximal electroshock seizure (MES) test in hours by oral administration; format: functional
Procedure, shortened: as §4, with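 “in rats. PTZ sc 85 mg/kg in mice, 70 mg/kg in rats. Toxicity by” for “in rats. Toxicity by”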

Mus musculus [27] = assay: Time to peak effect in mice was evaluated by Neurologic toxicity (rotarod test) in hours by oral administration; format: functional
Procedure, shortened: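 Oral dosing in mice in 30% PEG 400 (0.01 mL/g). Neurologic deficit was scored by the rotorod ataxia test, and the time of peak effect was given in hours.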

Mus musculus [28] = assay: Time to peak effect in mice was evaluated by Subcutaneous pentylenetetrazole seizure test in hours by oral administration; format: functional
Procedure, shortened: as §4, with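 “in rats. PTZ sc 85 mg/kg in mice, 70 mg/kg in rats. Toxicity by” for “in rats. Toxicity by”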

Rattus norvegicus [29] = assay: Median Effective dose was evaluated by Maximal electroshock seizure (MES) test in Rats by oral administration; format: functional
Rattus norvegicus [30] = assay: Median Effective dose was evaluated by Subcutaneous pentylenetetrazole seizure test in Rats by oral administration up to 800 mg/kg;d= no protection; format: functional, organism-based; parameters: dose 800 mg/kg
Procedure, shortened: as §4, with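 “in rats. PTZ sc 85 mg/kg in mice, 70 mg/kg in rats. Toxicity by” for “in rats. Toxicity by”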

Rattus norvegicus [31] = assay: […] was evaluated by […] by oral administration up to 3000 mg/kg; format: functional, organism-based; parameters: dose 3000 mg/kg
Rattus norvegicus [32] = assay: Time to peak effect in Rats was evaluated by Maximal electroshock seizure (MES) test in hours by oral administration; format: functional
Procedure, shortened: as §4, with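 “in rats. PTZ sc 85 mg/kg in mice, 70 mg/kg in rats. Toxicity by” for “in rats. Toxicity by”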

Rattus norvegicus [33] = assay: Time to peak effect in Rats was evaluated by Subcutaneous pentylenetetrazole seizure test in hours by oral administration; format: functional
Procedure, shortened: as §4, with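 “in rats. PTZ sc 85 mg/kg in mice, 70 mg/kg in rats. Toxicity by” for “in rats. Toxicity by”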

Rattus norvegicus [34] = assay: Time to peak effect in Rats was evaluated by Neurologic toxicity (rotarod test) in hours by oral administration; format: functional

| Structure (SMILES) | Activity (Mus musculus [1]) | Activity (Mus musculus [2]) | Activity (Mus musculus [3]) | ED50 (Mus musculus [6]) [mg/kg] | ED50 (Mus musculus [7]) [mg/kg] | TD50 (Mus musculus [8]) [mg/kg] | TPE (Mus musculus [9]) | TPE (Mus musculus [10]) | PI (Rattus norvegicus [11]) | PI (Rattus norvegicus [12]) | also measured |
| --- | --- | --- | --- | --- | --- | --- | --- | --- | --- | --- | --- |
| O=C(Cc1cccc(Cl)c1)NS(=O)(=O)C(F)(F)F | Antiseizure activity | Antiseizure activity | Antiseizure activity | 6.8 | 35 | 249 | 2 | 0.5 | 37 | 7.2 | Activity (Mus musculus [4]): Antiseizure activity; Activity (Mus musculus [5]): Antiseizure activity |
| O=C(Cc1ccc([N+](=O)[O-])cc1)NS(=O)(=O)C(F)(F)F | Antiseizure activity | Antiseizure activity | Antiseizure activity | 12 | 20 | 482 | 4 | 6 | 39 | 24 | Activity (Mus musculus [13]): Antiseizure activity |
| O=C(Cc1ccc(Br)cc1)NS(=O)(=O)C(F)(F)F | Antiseizure activity | – | Antiseizure activity | 23 | 55 | 291 | 4 | 2 | 13 | 5.3 | Activity (Mus musculus [14]): Antiseizure activity; Activity (Mus musculus [15]): Antiseizure activity; Activity (Mus musculus [16]): Antiseizure activity |
| O=C1NC(=O)C(c2ccccc2)(c2ccccc2)N1 [PHENYTOIN] | – | – | – | – | – | – | 2 | 2 | – | – | ED50 (Mus musculus [17]): inactive; ED50 (Mus musculus [18]): Active; ED50 (Mus musculus [19]): inactive; ED50 (Mus musculus [20]): inactive; ED50 (Mus musculus [21]): 9 mg/kg; ED50 (Mus musculus [22]): inactive; HD50 (Mus musculus [23]): 178 mg/kg; LD50 (Mus musculus [24]): 230 mg/kg; TD50 (Mus musculus [25]): 87 mg/kg; TPE (Mus musculus [26]): 2 h; TPE (Mus musculus [27]): 2 h; TPE (Mus musculus [28]): 2 h; ED50 (Rattus norvegicus [29]): 30 mg/kg; ED50 (Rattus norvegicus [30]): inactive; TD50 (Rattus norvegicus [31]): inactive; TPE (Rattus norvegicus [32]): 4 h; TPE (Rattus norvegicus [33]): 4 h; TPE (Rattus norvegicus [34]): 0.5 h |
